Assay outcomes as filed in PubChem BioAssay.
CAL PDZ FP-1 – CAL PDZ peptide-binding inhibitors, primary screen, biochemical, fluorescence polarization, Cer-tagged CAL PDZ, HTS. 330,000 compounds, 0.02% hits. purified CAL PDZ, TMR-peptide fluorescence polarization, 1 h. Golgi-associated PDZ and coiled-coil motif-containing protein (Homo sapiens), Q9HD26. inhibition, % at 20 µM;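 active = highest replicate inhibition of at least 40%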;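 also: plate controls were DMSO neutral control wells for no effect and unlabeled competitor peptide control wells for full effect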
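Test system: purified CerCALP PDZ construct; Compound dosing: one concentration, 20 µM compound; Also added: TMR-labelled reporter peptide T*-PRC34 bound in PDZ groove; Read-out: inhibition from polarization loss; Controls: unlabelled peptide and DMSO controls; Signal: FP readout, S and P plane fluorescence; Incubation: 1 h at RT.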
DYRK1A inh – rat Dyrk1A kinase inhibitors, primary screen, biochemical, single point, plate reader. Dual specificity tyrosine-phosphorylation-regulated kinase 1A (Rattus norvegicus), Q63470. ADP-Glo luminescence, NFATc1 peptide. inhibition, % at 12.5 µM. 310,000 compounds, 0.43% hits; in the data active = inhibition above about 50%;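 also: plate controls were vehicle with enzyme for no effect and no enzyme for full effect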
dFosB act-1 – activators of delta FosB homodimer, primary screen, biochemical, fluorescence polarization, TAMRA-CDK5 oligo, single point. Protein FosB (Mus musculus), P13346. purified delta FosB; percent of positive-control signal above neutral wells. activation, % at 25 µM. 340,000 compounds, 0.99% hits. AID 493131, 2011;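 active = mean activation above about 17%, with every replicate also reaching it, limit read from the data, passing the limit was not always enough; inconclusive = only one of the two conditions met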
Target sequence (P13346 whole entry, looked up): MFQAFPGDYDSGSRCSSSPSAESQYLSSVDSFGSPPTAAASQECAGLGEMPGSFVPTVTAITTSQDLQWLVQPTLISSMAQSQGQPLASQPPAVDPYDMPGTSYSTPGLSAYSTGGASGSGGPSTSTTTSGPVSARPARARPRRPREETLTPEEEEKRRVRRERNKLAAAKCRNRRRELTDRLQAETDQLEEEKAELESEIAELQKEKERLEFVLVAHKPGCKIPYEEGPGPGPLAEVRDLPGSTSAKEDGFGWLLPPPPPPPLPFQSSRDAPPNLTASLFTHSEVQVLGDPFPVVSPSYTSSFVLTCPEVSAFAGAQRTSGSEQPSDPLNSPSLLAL
CAL PDZ FP-2 – untagged CAL PDZ binding inhibitors, primary screen, biochemical, fluorescence polarization, HTS; Golgi-associated PDZ and coiled-coil motif-containing protein (Homo sapiens), Q9HD26; purified CAL PDZ, TMR-peptide fluorescence polarization, 1 h; inhibition, % at 24.9 µM; 300,000 compounds, 0.92% hits; AID 602252, 2012;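 active = mean inhibition of at least 30% with at least half of replicates also reaching 30%; inconclusive = no clear call, values can overlap the other calls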;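 also: 0% = DMSO neutral control and 100% = excess unlabeled competitor peptide PRC23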
Rtt109 HAT inh – inhibitors of C. albicans Rtt109/Vps75 HAT, primary screen, biochemical, ThioGlo CoA-SH fluorescence, plate reader. Histone acetyltransferase RTT109 (Candida albicans (strain SC5314 / ATCC MYA-2876)), …. purified Rtt109/Vps75, 4 h. inhibition, % at 34.9 µM. 330,000 compounds, 0.16% hits;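 active = inhibition of at least 50% in every replicate; inconclusive = best replicate reaches 50% inhibition but some replicates fall short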
CDK5 inh – inhibitors of human CDK5/p35 kinase, primary screen, biochemical, single concentration; Cyclin-dependent kinase 5 (Homo sapiens) + Cyclin-dependent kinase 5 activator 1 (Homo …; Recombinant CDK5/p35, ADP-Glo luminescence, 60 min; inhibition, % at 10 µM; 330,000 compounds, 0.01% hits; AID 488839, 2010;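 active = highest replicate inhibition of at least 50% and at least 75% of replicates reaching 50%; inconclusive = only one of the two criteria met; inactive = both criteria failed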;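 also: plate controls were DMSO neutral control for no effect and GW8510 at 10 µM for full effect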
dFosB act-2 – activators of mouse delta FosB DNA binding, confirmation, biochemical, fluorescence polarization, TAMRA-CDK5 oligo, cherry-picked samples; shares compounds with dFosB act-1; activation, % at 24.9 µM; AID 588690, 2011; purified delta FosB; normalised: neutral wells 0, positive control 100; 2,400 tested, under 10 active;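 active = highest replicate activation at or above 34% and every replicate reaching that threshold; inconclusive = meets only one of the two criteria; inactive = meets neither criterion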;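 also: higher polarization means more probe DNA bound by delta FosB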
Starred values were filed as active, the others as inactive; ? = inconclusive; · = no result shown. Shown are actives, neighbours in structure and some others; about 2.2% of the full set was active somewhere.

SMILES	CAL PDZ FP-1	DYRK1A inh	dFosB act-1	CAL PDZ FP-2	Rtt109 HAT inh	CDK5 inh	dFosB act-2
O=C(CNC(=O)c1ccc(Br)o1)Nc1cccc(-c2cnc3ccccc3n2)c1	0	4	19*	0	-6	0	6
COc1cc(-c2ccc3c(=O)c4ccccc4n(C)c3c2)cc(OC)c1OC	-10	2	35*	-8	-6	0	4
COc1ccc(C(=O)NCc2nnc(SCC(=O)Nc3ccccc3F)o2)cc1	-1	0	0	-1	10	-5	·
C/C(=N/NC(=O)c1ccco1)c1ccc(Br)s1	-3	8	-2	-4	7	0	·
O=C(NNC(=O)c1ccc(NC(=O)c2ccccc2)cc1)c1ccc(F)cc1	-1	-2	39*	48*	5	1	7
CCc1cccc2c(C(=O)COC(=O)c3ccc(O)cc3)c[nH]c12	-1	2	36*	18	-3	2	4
C/C(=C\C=C(C#N)C#N)c1cc(C#N)c(N)o1	-5	-1	84*	-12	-3	4	?
N#Cc1ccc(-c2ccc(F)cc2)nc1SCC(=O)Nc1sc2c(c1C#N)CCC2	-2	0	37*	-2	-5	1	1
Cc1cccn2c(=O)c3cc(C(=O)NCc4ccco4)c(=N)n(CCc4ccccc4)c3nc12	2	-5	20*	-3	-30	-1	-2
COc1ccc(NC(=O)Cn2cc(C#N)c3ccccc32)cc1	0	·	42*	-1	-21	2	2
O=C(CSC1=NS(=O)(=O)c2cc(F)ccc2N1)NCCc1ccccc1	-3	-1	2	0	-7	1	·
C=CCn1c(SCc2nc3ccccc3c(=O)[nH]2)nc2scc(C3CC3)c2c1=O	-2	-5	33*	-3	-3	0	3
CSc1nc(C)cc(Oc2ccc(OCC(N)=O)nn2)n1	1	·	3	-2	11	2	·
CCOc1ccc(CCN2C(=S)N([C@@H](CC(C)C)CN3CCCC3CN3C(=S)NC[C@@H]3Cc3ccc(O)cc3)C[C@@H]2Cc2ccccc2)cc1 (stereo not given in full)	0	·	65*	-1	3	-7	4
Cc1cccc(NC(=O)CN2C(=O)N/C(=C/c3ccc(C)s3)C2=O)c1	-2	-4	31*	-1	·	-2	0
O=C(N/N=C/c1ccc(OC(=O)c2cccc(F)c2)cc1)c1cccnc1	-5	-5	94*	-4	-9	-1	-1
COc1ccc2[nH]c(C(=O)Nc3ccc(F)cc3Br)cc2c1	-2	·	-6	-3	5	0	·
CN(C)CCCNc1cc(-c2ccccc2)nc2cc(-c3cccc(F)c3)nn12	-10	1	56*	-14	7	1	2
CCOc1cc(/C=N/N=C(\N)c2nonc2N)cc(Br)c1OCc1cccc2ccccc12	-1	-3	41*	-3	-12	0	4
CC1(C)CC(=O)c2sc(NC(=O)C3CC3)nc2C1	-1	4	-4	·	-8	-2	·
Cc1cc(C)c2c(SC(C)C)nc(N)nc2n1	0	0	-4	-6	-1	0	·
COc1ccc(/C=N/n2cnc3c([nH]c4ccc(F)cc43)c2=O)cc1CN1CCCC1	0	11	-20	0	3	0	·
CCOc1ccc(NC(=O)Cn2cc(C(=O)CC)c3ccccc32)cc1	1	-5	41*	7	-1	1	4
